Data published in ChEMBL document CHEMBL4190234, “Design, synthesis and anticancer activity of new monastrol analogues bearing 1,3,4-oxadiazole moiety” (Eur J Med Chem, 2017).

Tests used:
Format in all cases: functional
SNB-19 = assay: Growth inhibition of human SNB19 cells at 10 uM incubated for 48 hrs by sulforhodamine B assay relative to control; conditions: SNB-19, 48 h, read-out: GI
Method in brief: (§1)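 NCI single-dose screen: cells grown in RPMI 1640 with 5% FBS and 2 mM L-glutamine, plated at 5,000–40,000 cells/well and preincubated 24 h at 37 °C, 5% CO2. Compounds taken from DMSO stock and tested at final 10 µM for 48 h. Cells fixed with TCA, stained with 0.4% SRB, absorbance read at 515 nm. Percentage growth calculated against untreated controls; controls held DMSO at the same dilution.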

OVCAR-8 = assay: Growth inhibition of human OVCAR8 cells at 10 uM incubated for 48 hrs by sulforhodamine B assay relative to control; conditions: OVCAR-8, 48 h, read-out: GI
Method in brief: (§2)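 Single-dose screen at 10 μM final: cells in RPMI 1640, 5% FBS, 2 mM L-glutamine, plated 5,000–40,000/well, preincubated 24 h at 37°C, 5% CO2; drug 48 h; adherent cells fixed with 10% TCA, suspension cells with 16% TCA; SRB stain, absorbance 515 nm; percentage growth versus untreated control, with time-zero plates.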

NCI-H522 = assay: Growth inhibition of human NCI-H522 cells at 10 uM incubated for 48 hrs by sulforhodamine B assay relative to control; conditions: NCI-H522, 48 h, read-out: GI; method in brief: as §2
SK-MEL-5 = assay: Growth inhibition of human SK-MEL-5 cells at 10 uM incubated for 48 hrs by sulforhodamine B assay relative to control; conditions: SK-MEL-5, 48 h, read-out: GI; method in brief: as §1
A549 = assay: Growth inhibition of human A549/ATCC cells at 10 uM incubated for 48 hrs by sulforhodamine B assay relative to control; conditions: A549, 48 h, read-out: GI; method in brief: as §2
BT-549 = assay: Growth inhibition of human BT549 cells at 10 uM incubated for 48 hrs by sulforhodamine B assay relative to control; conditions: BT-549, 48 h, read-out: GI; method in brief: as §2
SK-MEL-28 = assay: Growth inhibition of human SK-MEL-28 cells at 10 uM incubated for 48 hrs by sulforhodamine B assay relative to control; conditions: SK-MEL-28, 48 h, read-out: GI; method in brief: as §1
DU-145 = assay: Growth inhibition of human DU145 cells at 10 uM incubated for 48 hrs by sulforhodamine B assay relative to control; conditions: DU-145, 48 h, read-out: GI; method in brief: as §2
HCC 2998 = assay: Growth inhibition of human HCC2998 cells at 10 uM incubated for 48 hrs by sulforhodamine B assay relative to control; conditions: HCC 2998, 48 h, read-out: GI; method in brief: as §2
HOP-62 = assay: Growth inhibition of human HOP62 cells at 10 uM incubated for 48 hrs by sulforhodamine B assay relative to control; conditions: HOP-62, 48 h, read-out: GI; method in brief: as §2
MDA-MB-435 = assay: Growth inhibition of human MDA-MB-435 cells at 10 uM incubated for 48 hrs by sulforhodamine B assay relative to control; conditions: MDA-MB-435, 48 h, read-out: GI; method in brief: as §2
786-0 = assay: Growth inhibition of human 786-0 cells at 10 uM incubated for 48 hrs by sulforhodamine B assay relative to control; conditions: 786-0, 48 h, read-out: GI; method in brief: as §2
SK-OV-3 = assay: Growth inhibition of human SKOV3 cells at 10 uM incubated for 48 hrs by sulforhodamine B assay relative to control; conditions: SK-OV-3, 48 h, read-out: GI; method in brief: as §1
LOX IMVI = assay: Growth inhibition of human LOXIMVI cells at 10 uM incubated for 48 hrs by sulforhodamine B assay relative to control; conditions: read-out: GI; method in brief: as §2
Hs-578T = assay: Growth inhibition of human Hs 578T cells at 10 uM incubated for 48 hrs by sulforhodamine B assay relative to control; conditions: read-out: GI; method in brief: as §2
HL-60(TB) = assay: Growth inhibition of human HL-60(TB) cells at 10 uM incubated for 48 hrs by sulforhodamine B assay relative to control; conditions: HL-60, 48 h, read-out: GI
Method in brief: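 Single dose of 10 µM in the NCI ~60-line panel. Cells grown in RPMI 1640 with 5% FBS and 2 mM L-glutamine, plated and pre-incubated 24 h, then exposed 48 h at 37°C under 5% CO2. Suspension cells fixed with TCA (16% final) and stained with sulforhodamine B, A515 read. Reported as percent growth versus untreated control and as GI%.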

RXF 393 = assay: Growth inhibition of human RXF393 cells at 10 uM incubated for 48 hrs by sulforhodamine B assay relative to control; conditions: RXF 393, 48 h, read-out: GI; method in brief: as §2
KM12 = assay: Growth inhibition of human KM12 cells at 10 uM incubated for 48 hrs by sulforhodamine B assay relative to control; conditions: KM12, 48 h, read-out: GI; method in brief: as §2
TK-10 = assay: Growth inhibition of human TK10 cells at 10 uM incubated for 48 hrs by sulforhodamine B assay relative to control; conditions: TK-10, 48 h, read-out: GI; method in brief: as §1
UACC-62 = assay: Growth inhibition of human UACC62 cells at 10 uM incubated for 48 hrs by sulforhodamine B assay relative to control; conditions: UACC-62, 48 h, read-out: GI; method in brief: as §1
MCF7 = assay: Growth inhibition of human MCF7 cells at 10 uM incubated for 48 hrs by sulforhodamine B assay relative to control; conditions: MCF7, 48 h, read-out: GI; method in brief: as §2
T47D = assay: Growth inhibition of human T47D cells at 10 uM incubated for 48 hrs by sulforhodamine B assay relative to control; conditions: read-out: GI; method in brief: as §1
U-251 = assay: Growth inhibition of human U251 cells at 10 uM incubated for 48 hrs by sulforhodamine B assay relative to control; conditions: U-251, 48 h, read-out: GI; method in brief: as §1
OVCAR-3 = assay: Growth inhibition of human OVCAR3 cells at 10 uM incubated for 48 hrs by sulforhodamine B assay relative to control; conditions: OVCAR-3, 48 h, read-out: GI; method in brief: as §2
HT-29 = assay: Growth inhibition of human HT-29 cells at 10 uM incubated for 48 hrs by sulforhodamine B assay relative to control; conditions: HT-29, 48 h, read-out: GI; method in brief: as §2
NCI-H23 = assay: Growth inhibition of human NCI-H23 cells at 10 uM incubated for 48 hrs by sulforhodamine B assay relative to control; conditions: NCI-H23, 48 h, read-out: GI; method in brief: as §2
CCRF-CEM = assay: Growth inhibition of human CCRF-CEM cells at 10 uM incubated for 48 hrs by sulforhodamine B assay relative to control; conditions: read-out: GI; method in brief: as §2
HCT-15 = assay: Growth inhibition of human HCT15 cells at 10 uM incubated for 48 hrs by sulforhodamine B assay relative to control; conditions: HCT-15, 48 h, read-out: GI; method in brief: as §2
COLO 205 = assay: Growth inhibition of human COLO205 cells at 10 uM incubated for 48 hrs by sulforhodamine B assay relative to control; conditions: COLO 205, 48 h, read-out: GI; method in brief: as §2

Row | Structure (SMILES) | inhibition of growth at 10 µM (SNB-19) | inhibition of growth at 10 µM (OVCAR-8) | inhibition of growth at 10 µM (NCI-H522) | inhibition of growth at 10 µM (SK-MEL-5) | inhibition of growth at 10 µM (A549) | inhibition of growth at 10 µM (BT-549) | inhibition of growth at 10 µM (SK-MEL-28) | inhibition of growth at 10 µM (DU-145) | inhibition of growth at 10 µM (HCC 2998) | inhibition of growth at 10 µM (HOP-62) | inhibition of growth at 10 µM (MDA-MB-435) | inhibition of growth at 10 µM (786-0) | inhibition of growth at 10 µM (SK-OV-3) | inhibition of growth at 10 µM (LOX IMVI) | inhibition of growth at 10 µM (Hs-578T) | inhibition of growth at 10 µM (HL-60(TB)) | inhibition of growth at 10 µM (RXF 393) | inhibition of growth at 10 µM (KM12) | inhibition of growth at 10 µM (TK-10) | inhibition of growth at 10 µM (UACC-62) | further results
1 | CCOC(=O)C1=C(C)NC(SCc2nnc(-c3ccc(OC)cc3)o2)=NC1c1ccc(F)cc1 (configuration not stated) | 11.4% | < 10% | 26.5% | < 10% | 12.7% | < 10% | < 10% | < 10% | < 10% | 12% | < 10% | < 10% | 14.2% | < 10% | < 10% | 12% | 14.5% | < 10% | < 10% | < 10% | inhibition of growth at 10 µM (MCF7): < 10%; inhibition of growth at 10 µM (T47D): 33.3%; inhibition of growth at 10 µM (U-251): < 10%; inhibition of growth at 10 µM (OVCAR-3): < 10%; inhibition of growth at 10 µM (HT-29): < 10%; inhibition of growth at 10 µM (NCI-H23): < 10%; inhibition of growth at 10 µM (CCRF-CEM): 15.3%; inhibition of growth at 10 µM (HCT-15): < 10%; inhibition of growth at 10 µM (COLO 205): < 10%
2 | CC(=O)C1=C(C)NC(SCc2nnc(-c3ccc(Cl)cc3)o2)=NC1c1ccc(F)cc1 (configuration not stated) | < 10% | < 10% | 15.6% | < 10% | < 10% | < 10% | < 10% | < 10% | < 10% | < 10% | < 10% | 16.4% | < 10% | < 10% | < 10% | 11.5% | < 10% | < 10% | 14.6% | 22.6% | inhibition of growth at 10 µM (MCF7): 10.6%; inhibition of growth at 10 µM (T47D): 24.1%; inhibition of growth at 10 µM (U-251): < 10%; inhibition of growth at 10 µM (OVCAR-3): < 10%; inhibition of growth at 10 µM (HT-29): < 10%; inhibition of growth at 10 µM (NCI-H23): < 10%; inhibition of growth at 10 µM (CCRF-CEM): < 10%; inhibition of growth at 10 µM (HCT-15): < 10%; inhibition of growth at 10 µM (COLO 205): < 10%
3 | COc1ccc(-c2nnc(CSC3=NC(c4ccc(F)cc4)C(C(C)=O)=C(C)N3)o2)cc1 (configuration not stated) | 13.4% | < 10% | 18% | < 10% | 15.6% | < 10% | < 10% | < 10% | < 10% | 19.4% | < 10% | < 10% | 18.3% | < 10% | < 10% | 15.2% | < 10% | < 10% | < 10% | 10.8% | inhibition of growth at 10 µM (MCF7): 10.5%; inhibition of growth at 10 µM (T47D): 28.9%; inhibition of growth at 10 µM (U-251): 15.3%; inhibition of growth at 10 µM (OVCAR-3): < 10%; inhibition of growth at 10 µM (HT-29): < 10%; inhibition of growth at 10 µM (NCI-H23): < 10%; inhibition of growth at 10 µM (CCRF-CEM): 15.7%; inhibition of growth at 10 µM (HCT-15): < 10%; inhibition of growth at 10 µM (COLO 205): < 10%
